Activity and IC50 data for 1 compound are collected here from ChEMBL document CHEMBL4043093, “2-Oxo-3, 4-dihydropyrimido[4, 5-d]pyrimidinyl derivatives as new irreversible pan fibroblast growth factor receptor (FGFR) inhibitors” (Eur J Med Chem, 2017).

The target in assay [1] is Rhodopsin kinase GRK1 (Homo sapiens) (UniProt Q15835). The assay is described as follows: Inhibition of wild-type human full length GRK1 (M1 to S563 residues) expressed in HEK293 cells assessed as residual activity at 1000 nM after 30 mins by Kinomescan method relative to control. The assay is classed as cell-based. Put shortly:
(§1)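 Single-concentration screen at 1 µM across a 456-kinase KINOMEscan panel. The read-out is Percent Control for each kinase.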

Assay [2] addresses Serine/threonine-protein kinase TAO1 (Homo sapiens) (UniProt Q7L7X3). The assay is described as follows: Inhibition of wild-type human partial length TAOK1 (M1 to A320 residues) expressed in HEK293 cells assessed as residual activity at 1000 nM after 30 mins by Kinomescan method relative to control. The assay is classed as cell-based.
Assay [3] concerns the target Serine/threonine-protein kinase MRCK gamma (Homo sapiens) (UniProt Q6DT37). The assay is described as follows: Inhibition of wild-type human partial length DMPK2 (S46 to S408 residues) expressed in Escherichia coli BL21 assessed as residual activity at 1000 nM after 30 mins by Kinomescan method relative to control.
Assay [4] has as its target Cyclin-dependent kinase-like 1 (Homo sapiens) (UniProt Q00532). As to the kind of experiment: Inhibition of wild-type human full length CDKL1 (M1 to I358 residues) expressed in HEK293 cells assessed as residual activity at 1000 nM after 30 mins by Kinomescan method relative to control. The assay is classed as cell-based. In short, it runs like this:
(§2)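 Single-point screen at a fixed 1 µM, run within a 456-kinase DiscoveRx KINOMEscan panel. Each kinase's read-out is Percent Control, i.e. signal relative to a control without compound. Hits were scored by a Percent Control < 35 cut-off, and an S(35) selectivity score was calculated across the non-mutant kinases.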

Assay [5] has as its target Activin receptor type-1-like (Homo sapiens) (UniProt P37023). The assay is described as follows: Inhibition of wild-type human ACVRL1 (L164 to Q503 residues) expressed in Escherichia coli BL21 assessed as residual activity at 1000 nM after 30 mins by Kinomescan method relative to control. In short, it runs like this: as §2
In assay [6] the target is Ephrin type-B receptor 6 (Homo sapiens) (UniProt O15197). As to the kind of experiment: Inhibition of wild-type human partial length EPHB6 (Q634 to P948 residues) expressed in HEK293 cells assessed as residual activity at 1000 nM after 30 mins by Kinomescan method relative to control. The assay is classed as cell-based.
The target in assay [7] is Proto-oncogene tyrosine-protein kinase receptor Ret (Homo sapiens) (UniProt P07949). The assay is described as follows: Inhibition of wild-type human partial length RET (E713 to D1014 residues) expressed in Escherichia coli BL21 assessed as residual activity at 1000 nM after 30 mins by Kinomescan method relative to control.
Assay [8] has as its target Receptor-interacting serine/threonine-protein kinase 2 (Homo sapiens) (UniProt O43353). The assay is described as follows: Inhibition of wild-type human partial length RIPK2 (M1 to K310 residues) expressed in Escherichia coli BL21 assessed as residual activity at 1000 nM after 30 mins by Kinomescan method relative to control.
A short description of assay [9]: Antiproliferative activity against human FGFR2-amplified SUM52 cells after 5 days by SRB assay. Particulars: SUM52, 120 h.
Assay [10] relates to Epidermal growth factor receptor (Homo sapiens), P00533 [T790M]. As to the kind of experiment: Inhibition of human partial length EGFR T790M mutant (R669 to G1022 residues) expressed in HEK293 cells assessed as residual activity at 1000 nM after 30 mins by Kinomescan method relative to control. It is filed as cell-based. Put shortly: (§3)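 KINOMEscan binding panel of 456 kinases, with the test compound at a single concentration of 1 µM. Read-out is Percent Control.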

Assay [11] concerns the target Calcium/calmodulin-dependent protein kinase type 1 (Homo sapiens) (UniProt Q14012). As to the kind of experiment: Inhibition of wild-type human full length CAMK1 (M1 to L370 residues) expressed in Escherichia coli BL21 assessed as residual activity at 1000 nM after 30 mins by Kinomescan method relative to control. Put shortly:
as §2

The subject of assay [12] is NCI-H520. The assay is described as follows: Antiproliferative activity against human FGFR1-amplified NCI-H520 cells after 7 days by SRB assay. Particulars: NCI-H520, 168 h.
In assay [13] the target is Ribosomal protein S6 kinase alpha-4 (Homo sapiens) (UniProt O75676). As to the kind of experiment: Inhibition of wild-type human partial length N-terminal RPS6KA4 kinase domain 1 expressed in Escherichia coli BL21 assessed as residual activity at 1000 nM after 30 mins by Kinomescan method relative to control.
The target in assay [14] is Casein kinase I isoform alpha-like (Homo sapiens) (UniProt Q8N752). As to the kind of experiment: Inhibition of wild-type human full length CSNK1A1L (M1 to N337 residues) expressed in Escherichia coli BL21 assessed as residual activity at 1000 nM after 30 mins by Kinomescan method relative to control. In short, it runs like this:
as §2

The target of assay [15] is Serine/threonine-protein kinase 17B (Homo sapiens) (UniProt O94768). As to the kind of experiment: Inhibition of wild-type human full length DRAK2 (M1 to C372 residues) expressed in Escherichia coli BL21 assessed as residual activity at 1000 nM after 30 mins by Kinomescan method relative to control. In short, it runs like this: as §1
The target in assay [16] is Mitogen-activated protein kinase 9 (Homo sapiens) (UniProt P45984). The assay is described as follows: Inhibition of wild-type human full length JNK2 (M1 to Q382 residues) expressed in HEK293 cells assessed as residual activity at 1000 nM after 30 mins by Kinomescan method relative to control. It is filed as cell-based. In short, it runs like this: as §1
In assay [17] the test system is Epidermal growth factor receptor (Homo sapiens), P00533 [UNDEFINED MUTATION]. As to the kind of experiment: Inhibition of human partial length EGFR L747-S752del/P753S mutant expressed in Escherichia coli BL21 assessed as residual activity at 1000 nM after 30 mins by Kinomescan method relative to control. In short, it runs like this:
as §3

For assay [18], the system named is Plasmodium falciparum. As to the kind of experiment: Inhibition of wild-type Plasmodium falciparum full length PK5 (M1 to N288 residues) expressed in HEK293 cells assessed as residual activity at 1000 nM after 30 mins by Kinomescan method relative to control. It is filed as cell-based. In short, it runs like this: as §2
The target of assay [19] is Dual specificity protein kinase TTK (Homo sapiens) (UniProt P33981). The assay is described as follows: Inhibition of wild-type human partial length TTK (N505 to V798 residues) expressed in Escherichia coli BL21 assessed as residual activity at 1000 nM after 30 mins by Kinomescan method relative to control.
Assay [20] relates to Mast/stem cell growth factor receptor Kit (Homo sapiens), P10721 [V559D,T670I]. As to the kind of experiment: Inhibition of human partial length KIT V559D/T670I double mutant (Y545 to D952 residues) expressed in Escherichia coli BL21 assessed as residual activity at 1000 nM after 30 mins by Kinomescan method relative to control. In short, it runs like this:
as §3

Assay [21] deals with Epidermal growth factor receptor (Homo sapiens), P00533 [G719S]. As to the kind of experiment: Inhibition of human partial length EGFR G719S mutant (R669 to V1011 residues) expressed in Escherichia coli BL21 assessed as residual activity at 1000 nM after 30 mins by Kinomescan method relative to control. Put shortly:
as §3

Assay [22] deals with Glycogen synthase kinase-3 beta (Homo sapiens) (UniProt P49841). As to the kind of experiment: Inhibition of wild-type human full length GSK3B (M1 to T433 residues) expressed in HEK293 cells assessed as residual activity at 1000 nM after 30 mins by Kinomescan method relative to control. It is filed as cell-based. Put shortly: as §1

Chain of Dual specificity protein kinase TTK (Homo sapiens) (P33981 whole entry, the tested form may be a part): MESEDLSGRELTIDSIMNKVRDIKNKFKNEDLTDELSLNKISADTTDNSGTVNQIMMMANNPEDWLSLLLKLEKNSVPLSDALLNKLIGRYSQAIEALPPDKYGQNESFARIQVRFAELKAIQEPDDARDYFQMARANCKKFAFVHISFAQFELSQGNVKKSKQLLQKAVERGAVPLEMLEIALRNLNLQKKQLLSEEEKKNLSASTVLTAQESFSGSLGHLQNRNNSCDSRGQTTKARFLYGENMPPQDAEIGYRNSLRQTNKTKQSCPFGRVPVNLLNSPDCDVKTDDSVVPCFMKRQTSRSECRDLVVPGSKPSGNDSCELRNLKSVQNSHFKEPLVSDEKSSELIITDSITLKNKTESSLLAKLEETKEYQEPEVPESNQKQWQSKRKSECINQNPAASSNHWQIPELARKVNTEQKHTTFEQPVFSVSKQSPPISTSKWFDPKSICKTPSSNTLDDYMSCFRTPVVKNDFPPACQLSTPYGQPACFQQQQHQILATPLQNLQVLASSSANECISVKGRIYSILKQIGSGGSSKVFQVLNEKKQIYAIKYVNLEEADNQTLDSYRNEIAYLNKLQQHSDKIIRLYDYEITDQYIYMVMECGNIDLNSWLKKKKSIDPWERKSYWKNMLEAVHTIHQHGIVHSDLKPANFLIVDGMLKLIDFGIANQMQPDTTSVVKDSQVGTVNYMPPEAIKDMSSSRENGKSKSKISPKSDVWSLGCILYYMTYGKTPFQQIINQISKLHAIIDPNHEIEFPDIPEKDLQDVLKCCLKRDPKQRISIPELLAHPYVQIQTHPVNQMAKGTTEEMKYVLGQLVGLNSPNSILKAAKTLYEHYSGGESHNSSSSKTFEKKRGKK
Chain of Serine/threonine-protein kinase TAO1 (Homo sapiens) (Q7L7X3 whole entry, the tested form may be a part): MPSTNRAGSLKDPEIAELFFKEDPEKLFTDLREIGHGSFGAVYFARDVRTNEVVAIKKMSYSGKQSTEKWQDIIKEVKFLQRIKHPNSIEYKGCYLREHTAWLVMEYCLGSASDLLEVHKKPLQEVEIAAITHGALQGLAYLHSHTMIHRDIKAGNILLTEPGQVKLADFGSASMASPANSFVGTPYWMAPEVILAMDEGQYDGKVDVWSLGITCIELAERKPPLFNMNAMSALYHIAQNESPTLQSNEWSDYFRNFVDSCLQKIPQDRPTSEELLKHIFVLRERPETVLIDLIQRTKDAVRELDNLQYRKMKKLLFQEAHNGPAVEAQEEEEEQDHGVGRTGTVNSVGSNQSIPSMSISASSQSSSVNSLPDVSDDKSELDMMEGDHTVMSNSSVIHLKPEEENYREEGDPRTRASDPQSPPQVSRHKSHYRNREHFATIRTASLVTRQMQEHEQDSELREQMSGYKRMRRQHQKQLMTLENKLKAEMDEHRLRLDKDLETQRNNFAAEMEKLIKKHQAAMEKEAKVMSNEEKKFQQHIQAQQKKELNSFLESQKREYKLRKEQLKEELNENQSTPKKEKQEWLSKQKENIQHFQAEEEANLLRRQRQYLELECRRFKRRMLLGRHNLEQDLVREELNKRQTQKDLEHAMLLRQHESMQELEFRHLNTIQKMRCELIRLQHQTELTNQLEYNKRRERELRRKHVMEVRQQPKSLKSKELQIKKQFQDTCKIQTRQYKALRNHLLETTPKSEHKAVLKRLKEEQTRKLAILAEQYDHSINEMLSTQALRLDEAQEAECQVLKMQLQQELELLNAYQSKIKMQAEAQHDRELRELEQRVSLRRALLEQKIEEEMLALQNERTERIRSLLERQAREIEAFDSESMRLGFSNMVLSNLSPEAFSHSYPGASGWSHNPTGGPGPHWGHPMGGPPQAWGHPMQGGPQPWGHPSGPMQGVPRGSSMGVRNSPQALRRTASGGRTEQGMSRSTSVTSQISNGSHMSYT
Chain of Receptor-interacting serine/threonine-protein kinase 2 (Homo sapiens) (O43353 whole entry, the tested form may be a part): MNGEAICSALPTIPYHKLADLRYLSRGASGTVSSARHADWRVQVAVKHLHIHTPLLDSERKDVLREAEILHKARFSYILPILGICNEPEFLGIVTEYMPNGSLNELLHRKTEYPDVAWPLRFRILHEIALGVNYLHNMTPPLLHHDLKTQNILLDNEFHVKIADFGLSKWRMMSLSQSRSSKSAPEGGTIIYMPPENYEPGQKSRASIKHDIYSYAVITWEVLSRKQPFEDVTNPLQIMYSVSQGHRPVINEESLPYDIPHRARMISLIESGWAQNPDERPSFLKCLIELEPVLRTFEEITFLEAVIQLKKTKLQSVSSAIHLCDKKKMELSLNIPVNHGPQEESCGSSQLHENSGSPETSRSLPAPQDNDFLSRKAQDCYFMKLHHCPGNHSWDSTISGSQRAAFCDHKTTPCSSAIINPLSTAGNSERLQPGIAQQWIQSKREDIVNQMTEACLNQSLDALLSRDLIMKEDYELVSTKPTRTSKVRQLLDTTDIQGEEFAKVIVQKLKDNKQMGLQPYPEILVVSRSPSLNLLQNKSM
Chain of Proto-oncogene tyrosine-protein kinase receptor Ret (Homo sapiens) (P07949 whole entry, the tested form may be a part): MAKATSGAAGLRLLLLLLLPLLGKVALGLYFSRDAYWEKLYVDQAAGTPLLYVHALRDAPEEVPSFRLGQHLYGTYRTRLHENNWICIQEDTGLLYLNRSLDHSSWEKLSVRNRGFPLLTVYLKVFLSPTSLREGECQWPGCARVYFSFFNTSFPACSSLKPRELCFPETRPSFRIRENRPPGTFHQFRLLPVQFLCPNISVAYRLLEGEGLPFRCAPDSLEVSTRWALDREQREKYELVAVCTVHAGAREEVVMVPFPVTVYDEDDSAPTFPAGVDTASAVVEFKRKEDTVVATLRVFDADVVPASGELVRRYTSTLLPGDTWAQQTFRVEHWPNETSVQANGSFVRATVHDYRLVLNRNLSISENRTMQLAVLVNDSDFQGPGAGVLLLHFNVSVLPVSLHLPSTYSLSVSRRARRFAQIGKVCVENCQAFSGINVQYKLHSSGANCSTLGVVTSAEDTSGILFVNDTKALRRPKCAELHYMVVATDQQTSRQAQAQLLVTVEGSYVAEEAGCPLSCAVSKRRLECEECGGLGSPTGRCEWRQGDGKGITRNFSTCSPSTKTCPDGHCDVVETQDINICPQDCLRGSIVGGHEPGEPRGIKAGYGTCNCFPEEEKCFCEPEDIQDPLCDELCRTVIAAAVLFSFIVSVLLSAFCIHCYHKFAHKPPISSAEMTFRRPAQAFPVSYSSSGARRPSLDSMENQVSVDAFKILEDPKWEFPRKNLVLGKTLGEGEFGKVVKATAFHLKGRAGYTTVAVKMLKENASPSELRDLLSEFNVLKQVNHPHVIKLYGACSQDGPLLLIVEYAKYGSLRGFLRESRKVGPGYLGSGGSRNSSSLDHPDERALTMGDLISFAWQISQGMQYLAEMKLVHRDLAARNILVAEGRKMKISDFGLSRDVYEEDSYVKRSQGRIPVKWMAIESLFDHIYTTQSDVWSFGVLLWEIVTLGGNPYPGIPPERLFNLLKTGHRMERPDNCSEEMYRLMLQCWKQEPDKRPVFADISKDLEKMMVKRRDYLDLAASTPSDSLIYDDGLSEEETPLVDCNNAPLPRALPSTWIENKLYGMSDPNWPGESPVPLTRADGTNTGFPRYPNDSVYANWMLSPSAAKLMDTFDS
Chain of Ribosomal protein S6 kinase alpha-4 (Homo sapiens) (O75676 whole entry, looked up, the tested form may be a part, canonical isoform): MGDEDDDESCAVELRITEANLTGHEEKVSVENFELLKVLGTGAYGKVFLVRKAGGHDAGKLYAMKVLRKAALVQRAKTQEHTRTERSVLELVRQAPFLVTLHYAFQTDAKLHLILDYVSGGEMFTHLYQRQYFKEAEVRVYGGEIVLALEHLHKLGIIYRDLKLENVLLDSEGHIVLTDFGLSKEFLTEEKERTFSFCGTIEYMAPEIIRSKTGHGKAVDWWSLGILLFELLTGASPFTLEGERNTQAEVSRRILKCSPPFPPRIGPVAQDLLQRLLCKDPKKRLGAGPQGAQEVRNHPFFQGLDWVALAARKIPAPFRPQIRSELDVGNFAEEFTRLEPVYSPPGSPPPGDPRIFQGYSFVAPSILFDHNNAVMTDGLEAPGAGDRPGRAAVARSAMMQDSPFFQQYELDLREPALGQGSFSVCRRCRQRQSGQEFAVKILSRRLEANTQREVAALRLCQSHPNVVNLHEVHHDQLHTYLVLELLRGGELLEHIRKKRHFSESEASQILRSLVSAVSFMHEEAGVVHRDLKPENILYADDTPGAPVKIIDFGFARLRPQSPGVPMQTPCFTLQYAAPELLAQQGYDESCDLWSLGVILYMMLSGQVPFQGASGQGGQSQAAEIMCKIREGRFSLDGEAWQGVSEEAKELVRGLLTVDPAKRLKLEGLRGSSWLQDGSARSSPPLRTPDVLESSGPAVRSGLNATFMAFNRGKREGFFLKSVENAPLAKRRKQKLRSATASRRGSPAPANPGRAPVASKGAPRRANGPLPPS
Chain of Activin receptor type-1-like (Homo sapiens) (P37023 whole entry, the tested form may be a part): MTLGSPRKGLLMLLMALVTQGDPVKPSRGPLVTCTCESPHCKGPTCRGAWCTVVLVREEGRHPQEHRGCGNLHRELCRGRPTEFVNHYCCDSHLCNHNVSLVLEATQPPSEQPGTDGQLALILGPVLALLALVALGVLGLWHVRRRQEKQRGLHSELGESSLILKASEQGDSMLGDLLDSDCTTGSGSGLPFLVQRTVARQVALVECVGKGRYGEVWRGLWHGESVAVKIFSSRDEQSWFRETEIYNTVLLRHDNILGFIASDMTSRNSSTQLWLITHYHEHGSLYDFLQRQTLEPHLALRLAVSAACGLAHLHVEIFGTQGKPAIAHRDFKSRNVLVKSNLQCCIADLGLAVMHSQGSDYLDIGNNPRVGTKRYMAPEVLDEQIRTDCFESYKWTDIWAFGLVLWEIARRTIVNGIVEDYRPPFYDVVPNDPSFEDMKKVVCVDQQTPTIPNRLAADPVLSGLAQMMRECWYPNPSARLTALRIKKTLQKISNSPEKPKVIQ

For `COc1cc(OC)c(Cl)c(N2Cc3cnc(Nc4ccc(F)cc4)nc3N(C3CCN(C(=O)/C=C/CN(C)C)CC3)C2=O)c1Cl`, the Activity in assay [1] turned out to be 79%; in [2], 13%; in assay [3] it was 100%; in [4], 96%; in assay [5], 100%; in assay [6], 67%. The Activity is 8.1% in assay [7]; 100% in [8]; 94% in [10]; 100% in assay [11]; 97% in [13]; 100% in [14]. In addition, the Activity in [15] amounted to 99%; in [16] it was 92%; in [17], 100%; in [18], 100%; in assay [19] it was 86%; in assay [20], 82%. For the same compound, the Activity in assay [21] came out at 87%; in assay [22], 100%. For the same compound, the IC50 in assay [9] is 0.77 nM; in [12], 8.69 nM.
